Drawing on ChEMBL document CHEMBL1157279, “8-methyl-pyridoxatin: A novel N-hydroxy pyridone from fungus OS-F61800 that induces erythropoietin in human cells” (1999), this text covers Activity and IC90 for three compounds.

In assay [1] the test system is Hep 3B2. The assay can be described thus: Induction of erythropoietin gene expression in human Hep3B cells assessed as concentration resulting in five fold induction by luciferase reporter assay relative to control. The class given is functional. The method, boiled down:
(§1)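 Hep3B epo-3 cells carrying an EPO-luciferase reporter; compounds tested at 0.1 to 30 µM, in triplicate in at least three experiments. Read-out is the ratio of light units with compound to a 0.5% DMSO vehicle control. TIR5x is the concentration giving fivefold induction; TIRmax is the minimum concentration giving maximum-fold induction. 10 µM CoCl2 served as positive control.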

Assay [2] can be described thus: Cytotoxicity against human Hep3B cells after 48 hrs by MTT assay. The class given is functional, Hep 3B2. Summed up: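 Hep3B epo-3 cells, 48 h exposure, standard MTT assay; value is concentration giving 90% inhibition (IC90).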
(Tetrazolium dyes change colour on reduction, which living cells bring about.)

For assay [3], the system named is Hep 3B2. The assay can be described thus: Induction of erythropoietin protein expression in human Hep3B cells assessed per ml of protein at 10 uM by ELISA relative to control. It counts as functional. The method, boiled down:
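Hep3B epo-3 cells incubated 24 h with compound at a single 10 µM; native EPO secreted into culture measured by human EPO ELISA kit, in mU/mL culture, against a 0.5% DMSO vehicle control; 10 µM CoCl2 as positive control.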

Assay [4] has as its system Hep 3B2. The assay can be described thus: Induction of erythropoietin gene expression in human Hep3B cells assessed as concentration resulting in maximum fold induction by luciferase reporter assay relative to control. It counts as functional. The method, boiled down: as §1
For orientation: Reporter assays use an easily measured gene product as a stand-in for the process of interest.

The source made the active and inactive calls. No cut-off for these calls is given here.

In the case of `C=C[C@]1(C)C[C@H](C)C[C@H](C)[C@H]1c1c(O)ccn(O)c1=O`, the Activity with Hep 3B2 [1] was 0.3 µM; in the assay on Hep 3B2 [3], 120 mU/mL; with Hep 3B2 [4], 0.7 µM. In assay [2], this compound displayed an IC90 greater than 20 µM.
On to `C=C[C@]1(C)C[C@H](C)C[C@H](C)[C@H]1c1c(OC)ccn(OC)c1=O`, for which the result in the assay with Hep 3B2 [1] and in the assay with Hep 3B2 [4] was inactive.
Turning to `Cc1cc(C2CCCCC2)n(O)c(=O)c1.NCCO` [CICLOPIROX OLAMINE], the Activity with Hep 3B2 [1] turned out to be 3 µM; in the assay on Hep 3B2 [3] it was 99 mU/mL; with Hep 3B2 [4] it was 15 µM. Further, the IC90 in assay [2] is greater than 20 µM.

In general, IC90 refers to the concentration needed for an effect of 90%. A high value points to a need for much substance.
